Data: ChEMBL document CHEMBL1821668, “Isolation and characterization of aphidicolin and chlamydosporol derivatives from Tolypocladium inflatum” (J Nat Prod, 2011)

Legend:
A549 = assay: Cytotoxicity against human A549 cells after 72 hrs by MTS assay; assay type: functional, cell-based; conditions: A549, 72 h
Summary of the method: (§1)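 Triplicate wells seeded at (2–5) × 10^3 cells each, depending on growth rate, and left overnight to attach. Medium was then replaced with medium containing test compound at serial dilutions from 100 mM DMSO stocks, or 0.1% DMSO. Incubation was 72 h at 37 °C in humidified 5% CO2. MTS was added in the dark, with a 90 min read-out incubation at 37 °C.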

[1] = Cytotoxicity against human CNE1-LMP1 cells after 72 hrs by MTS assay; assay type: functional, cell-based; conditions: CNE1-LMP1, 72 h; summary of the method: as §1
[2] = Cytotoxicity against human EC109 cells after 72 hrs by MTS assay; assay type: functional, cell-based; conditions: ECa-109, 72 h; summary of the method: as §1
A-375 = assay: Cytotoxicity against human A375 cells after 72 hrs by MTS assay; assay type: functional, cell-based; conditions: A-375, 72 h; summary of the method: as §1
[3] = Cytotoxicity against human MGC cells after 72 hrs by MTS assay; assay type: functional, cell-based; summary of the method: as §1
[4] = Cytotoxicity against human Hep3B2 cells after 72 hrs by MTS assay; assay type: functional, cell-based, Hep 3B2; conditions: Hep3B; summary of the method: as §1
HaCaT = assay: Cytotoxicity against human HaCaT cells after 72 hrs by MTS assay; assay type: functional, cell-based; summary of the method: as §1
MCF7 = assay: Cytotoxicity against human MCF7 cells after 72 hrs by MTS assay; assay type: functional, cell-based; conditions: MCF7, 72 h; summary of the method: as §1
PANC-1 = assay: Cytotoxicity against human PANC1 cells after 72 hrs by MTS assay; assay type: functional, cell-based; conditions: PANC-1, 72 h; summary of the method: as §1

SMILES: COc1cc(=O)oc2c1[C@H](O[C@@H]1O[C@@H](C)[C@H](C)c3oc(=O)cc(OC)c31)O[C@@H](C)[C@@H]2C [INFLATIN F]
- IC50 (A549): > 100 µM
- IC50 [1]: > 100 µM
- IC50 [2]: > 100 µM
- IC50 (A-375): > 100 µM
- IC50 [3]: > 100 µM
- IC50 [4]: 57.5 µM
- IC50 (HaCaT): > 100 µM
- IC50 (MCF7): > 100 µM
- IC50 (PANC-1): > 100 µM

SMILES: COc1cc(=O)oc2c1[C@H](O[C@@H]1O[C@@H](C)[C@@H](C)c3oc(=O)cc(OC)c31)O[C@@H](C)[C@H]2C [INFLATIN D]
- IC50 (A549): > 100 µM
- IC50 [1]: > 100 µM
- IC50 [2]: > 100 µM
- IC50 (A-375): > 100 µM
- IC50 [3]: > 100 µM
- IC50 [4]: > 100 µM
- IC50 (HaCaT): > 100 µM
- IC50 (MCF7): > 100 µM
- IC50 (PANC-1): > 100 µM

SMILES: COc1cc(=O)oc2c1[C@H](O)O[C@@H](C)[C@H]2C [INFLATIN C]
- IC50 (A549): > 100 µM
- IC50 [1]: > 100 µM
- IC50 [2]: > 100 µM
- IC50 (A-375): > 100 µM
- IC50 [3]: > 100 µM
- IC50 [4]: > 100 µM
- IC50 (HaCaT): > 100 µM
- IC50 (MCF7): > 100 µM
- IC50 (PANC-1): > 100 µM

SMILES: C[C@@]12CO[C@H](c3ccc(O)cc3)O[C@@H]1CC[C@@]1(C)[C@H]2CC[C@H]2C[C@@H]3C[C@@]21CC[C@]3(O)CO [INFLATIN A]
- IC50 (A549): 75.3 µM
- IC50 [1]: 39.1 µM
- IC50 [2]: 47.1 µM
- IC50 (A-375): 47.3 µM
- IC50 [3]: 54.5 µM
- IC50 [4]: 14.8 µM
- IC50 (HaCaT): 49.1 µM
- IC50 (MCF7): 33.5 µM
- IC50 (PANC-1): 19.9 µM

SMILES: CC(=O)O[C@H]1C(=O)[C@@]2(C)[C@H]([C@H](OC(=O)c3ccccc3)[C@]3(O)C[C@H](OC(=O)[C@H](O)[C@@H](NC(=O)c4ccccc4)c4ccccc4)C(C)=C1C3(C)C)[C@]1(OC(C)=O)CO[C@@H]1C[C@@H]2O [PACLITAXEL]
- IC50 (A549): 0.03 µM
- IC50 [1]: 0.0042 µM
- IC50 [2]: 0.14 µM
- IC50 (A-375): 0.0089 µM
- IC50 [3]: 0.0064 µM
- IC50 [4]: 1.6e-05 µM
- IC50 (HaCaT): 0.024 µM
- IC50 (MCF7): 0.014 µM
- IC50 (PANC-1): 0.0011 µM

SMILES: COc1cc(=O)oc2c1[C@H](O[C@@H]1O[C@@H](C)[C@@H](C)c3oc(=O)cc(OC)c31)O[C@@H](C)[C@@H]2C [INFLATIN E]
- IC50 (A549): > 100 µM
- IC50 [1]: > 100 µM
- IC50 [2]: > 100 µM
- IC50 (A-375): > 100 µM
- IC50 [3]: > 100 µM
- IC50 [4]: > 100 µM
- IC50 (HaCaT): > 100 µM
- IC50 (MCF7): > 100 µM
- IC50 (PANC-1): > 100 µM

SMILES: CC(=O)OC[C@@]1(O)CC[C@]23C[C@H]1C[C@@H]2CC[C@H]1[C@]2(C)CO[C@H](c4ccc(O)cc4)O[C@@H]2CC[C@@]13C [INFLATIN B]
- IC50 (A549): 25 µM
- IC50 [1]: 15 µM
- IC50 [2]: 70.8 µM
- IC50 (A-375): 25.5 µM
- IC50 [3]: > 100 µM
- IC50 [4]: 7.3 µM
- IC50 (HaCaT): 55.1 µM
- IC50 (MCF7): 75.2 µM
- IC50 (PANC-1): 53.2 µM
